ChEMBL document CHEMBL3259725, “Synthesis of stable aromatic and heteroaromatic sulfonyl-amidoximes and evaluation of their antioxidant and lipid peroxidation activity” (Eur J Med Chem, 2014)
Calls of active or inactive are those of the source. The calls are words filed in the database; no cut-off is given here.

Columns and labels:
Type in all cases: functional
[1] = Antioxidant activity assessed as inhibition of Fe3+/ascorbic acid-induced hydroxyl radical formation by measuring DMSO-induced formaldehyde production at 100 uM after 30 mins relative to control
Outline: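 Hydroxyl radicals were generated by Fe3+/ascorbic acid in 50 mM phosphate buffer, pH 7.4, containing 0.1 mM EDTA and 33 mM DMSO, with compounds at 0.1 mM. Radical yield was measured as formaldehyde formed from DMSO oxidation, determined by the Nash method.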

[2] = Antioxidant activity assessed as inhibition of AAPH-induced linoleic acid peroxidation at 100 uM by UV spectrophotometric analysis relative to control
Outline: (§1)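 Linoleic acid dispersion (16 mM stock) in 0.05 M phosphate buffer, pH 7.4, pre-equilibrated at 37 °C. Oxidation was started with AAPH (40 mM stock solution) as radical initiator, with test compound added in DMSO. Conjugated diene hydroperoxide formation was followed as the rise in absorbance at 234 nm at 37 °C. The control contained the same level of DMSO without antioxidant.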

[3] = system: Radical scavenging activity; test: Antioxidant activity assessed as reduction of DPPH free radical formation at 100 uM after 60 mins relative to control; parameters: scale not given: the % may be the effect or the level left
Outline: (§2)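 Compounds at a final 100 concentration were mixed with the stable radical DPPH, using ethanol as the control solution. Absorbance at 517 nm was read after 20 and 60 min at room temperature. Each assay was run at least in triplicate.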

[4] = system: Radical scavenging activity; test: Antioxidant activity assessed as reduction of DPPH free radical formation at 100 uM after 20 mins relative to control; parameters: scale not given: the % may be the effect or the level left; outline: as §2
[5] = Antioxidant activity assessed as inhibition of AAPH-induced linoleic acid peroxidation by UV spectrophotometric analysis; outline: as §1

| IC50 [5] [µM] | SMILES | inhibition [1] | inhibition [2] | Activity [3] | Activity [4] |
| --- | --- | --- | --- | --- | --- |
|  | NC(=NOS(=O)(=O)c1ccc([N+](=O)[O-])cc1)c1ccncc1 | 0% | 49% | 20% | 13% |
|  | CC(Cc1ccc(O)c(O)c1)C(C)Cc1ccc(O)c(O)c1 (stereo unspecified) |  |  | 81% | 77% |
|  | CCCCCCCCCCCCCCCCS(=O)(=O)O/N=C(\N)c1ccc([N+](=O)[O-])cc1 | 100% | 3% | 24% | 21% |
|  | Cc1ccc(S(=O)(=O)O/N=C(\N)c2ccncc2)cc1 | 32% | inactive | inactive | inactive |
|  | Cc1ccc(S(=O)(=O)O/N=C(\N)c2ccc([N+](=O)[O-])cc2)cc1 | 78% | 25% | 11% | 10% |
| 80 | Cc1ccc(S(=O)(=O)O/N=C(\N)c2ccccn2)cc1 | 72% |  | 4% | 5% |
| 72 | N/C(=N\OS(=O)(=O)c1ccc([N+](=O)[O-])cc1)c1ccccn1 | 98% |  | 32% | 32% |
|  | CCCCCCCCCCS(=O)(=O)O/N=C(\N)c1ccc([N+](=O)[O-])cc1 | 48% | inactive | 12% | 3% |
| 55 | Cc1c(C)c2c(c(C)c1O)CCC(C)(C(=O)O)O2 (stereo unspecified) [TROLOX] | 88% |  |  |  |
|  | NC(=NO)c1ccncc1 | 87% | inactive | 7% | 3% |
|  | CCCS(=O)(=O)O/N=C(\N)c1cccnc1 | 63% | 16% | 27% | 23% |
|  | CCCCCCCCCCCCCCCCS(=O)(=O)O/N=C(\N)c1ccncc1 | inactive | 12% | 21% | 14% |
| 70 | CCCCCCCCCCCCCCCCS(=O)(=O)O/N=C(\N)c1cccnc1 | 69% |  | 16% | 7% |
|  | CCCCCCCCCCS(=O)(=O)O/N=C(\N)c1cccnc1 | 72% | 33% | 24% | 20% |
|  | N/C(=N\O)c1cccnc1 | 60% | inactive | 15% | 12% |
|  | Cc1ccc(S(=O)(=O)O/N=C(\N)c2cccnc2)cc1 | 95% | 43% | 41% | 34% |
|  | CCCCCCCCCCS(=O)(=O)O/N=C(\N)c1ccncc1 | 70% | 28% | 21% | 14% |
|  | CCCS(=O)(=O)O/N=C(\N)c1ccc([N+](=O)[O-])cc1 | 75% | 22% | 19% | 10% |
|  | N/C(=N\OS(=O)(=O)c1ccccc1)c1ccc([N+](=O)[O-])cc1 | 34% | 5% | 8.4% | 4% |
| 85 | N/C(=N\OS(=O)(=O)c1ccc([N+](=O)[O-])cc1)c1cccnc1 | 18% |  | 11% | 8% |
|  | N=C(NOS(=O)(=O)c1ccccc1)c1ccccn1 | 32% | 30% | inactive | 4% |
| 66.5 | N/C(=N\OS(=O)(=O)c1ccc([N+](=O)[O-])cc1)c1ccc([N+](=O)[O-])cc1 | inactive |  | 38% | 34% |
|  | CCCS(=O)(=O)O/N=C(\N)c1ccncc1 | 66% | inactive | 4% | inactive |
|  | N=C(NOS(=O)(=O)c1ccccc1)c1ccncc1 | 44% | 22% | 11% | 2% |
|  | N/C(=N\O)c1ccccn1 | 81% | inactive | 14% | 11% |
|  | N=C(NOS(=O)(=O)c1ccccc1)c1cccnc1 | 28% | 21% | 25% | 24% |
|  | CCCS(=O)(=O)O/N=C(\N)c1ccccn1 | 83% | inactive | 1% | 6% |
|  | CCCCCCCCCCCCCCCCS(=O)(=O)O/N=C(\N)c1ccccn1 | inactive | 21% | 1% | 4% |
|  | CCCCCCCCCCS(=O)(=O)O/N=C(\N)c1ccccn1 | 79% | 46% | 10% | 11% |
|  | N/C(=N\O)c1ccc([N+](=O)[O-])cc1 | 85% | 41% | 4% | 3% |
